Measurements taken from ChEMBL document CHEMBL1124408, “3-aminopyridazine derivatives with atypical antidepressant, serotonergic, and dopaminergic activities” (J Med Chem, 1989).

Columns and labels:
[1] = system: Mus musculus; test: Serotonergic activity was determined by measuring the potentiation of 5-hydroxytryptophan in mice upon ip administration; format: functional
In short: (§1)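 Drug was injected ip in distilled water/gum tragacanth to female CD1 mice (18-22 g) at multiple doses (7-20 mice/dose), 30 min before a threshold dose of L-5-HTP (200 mg/kg ip). Mice were held singly in small cages, and tremor was scored all-or-none over the 20 min after L-5-HTP.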

[2] = system: Mus musculus; test: Antidepressant activity against reserpine induced ptosis in mice after intraperitoneal administration.; format: functional; conditions: ip
In short: (§2)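 Female CD1 mice (18-22 g) received the drug in distilled water/gum tragacanth ip at multiple doses (7-20 mice/dose), given together with reserpine (2 mg/kg iv). One hour later, palpebral ptosis (half or more of the lid closed) was scored all-or-none. Screening dose was at most 50% of the seizure threshold dose.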

[3] = system: Mus musculus; test: Ability to modify turning behavior of mice after intraperitoneal administration; format: functional; conditions: ip, read-out: MED
In short: (§3)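 Female CD1 mice (25-30 g) were lesioned by stereotaxic injection of 6-OHDA (10 μg in 1 μL saline with 1 mg/mL ascorbic acid) into the right striatum under pentobarbitone (60 mg/kg ip). Seven days later, drug in distilled water/gum tragacanth was given ip at multiple doses (7-20 mice/dose). Ipsilateral turns were counted for 2 min starting 30 min post-dose.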

[4] = Acute toxicity in mice after intraperitoneal administration.; conditions: mouse, in vivo, ip, LD50
[5] = system: Mus musculus; test: Serotonergic activity by measuring the potentiation of 5-hydroxy tryptophan in mice upon ip administration; value ranges from 4.9-6.7; format: functional; in short: as §1
[6] = system: Mus musculus; test: Compound was tested for antidepressant activity against reserpine induced ptosis in mice after intraperitoneal administration.; value ranges from 27-31; format: functional; conditions: ip; in short: as §2
[7] = system: Mus musculus; test: Compound was tested for antidepressant activity against reserpine induced ptosis in mice after intraperitoneal administration.; value ranges from 3.2-6.3; format: functional; conditions: ip; in short: as §2
[8] = system: Mus musculus; test: Serotonergic activity by measuring the potentiation of 5-hydroxy tryptophan in mice upon ip administration; the value ranges from 3-38; format: functional; in short: as §1
[9] = system: Mus musculus; test: Compound was tested for antidepressant activity against reserpine induced ptosis in mice after intraperitoneal administration.; value ranges from 5.9-7.3; format: functional; conditions: ip; in short: as §2
[10] = system: Mus musculus; test: Serotonergic activity by measuring the potentiation of 5-hydroxy tryptophan in mice upon ip administration; value ranges from 4.4-5.7; format: functional; in short: as §1
[11] = system: Mus musculus; test: Compound was tested for antidepressant activity against reserpine induced ptosis in mice after intraperitoneal administration.; value ranges from 0.13-0.22; format: functional; conditions: ip; in short: as §2
[12] = system: Mus musculus; test: Ability to modify turning behavior of mice after intraperitoneal administration.; format: functional; conditions: ip, read-out: MED; in short: as §3

Structure (SMILES) | ED50 [1] | ED50 [2] | minimal effective dose [3] | LD50 [4] | other results
Cc1ccccc1-c1cc(C)c(NCCN2CCOCC2)nn1 | > 1 mg/kg | > 1 mg/kg | > 1 mg/kg | 5 mg/kg | –
Cc1cc(-c2ccc(Cl)cc2)nnc1NCCN1CCOCC1 | – | > 10 mg/kg | > 2 mg/kg | 62 mg/kg | ED50 [5]: 5.8 mg/kg
Cc1cc(-c2ccccc2)nnc1NCCN(C)C | > 30 mg/kg | – | 10 mg/kg | 118 mg/kg | ED50 [6]: 29 mg/kg
Cc1cc(Cc2ccccc2)nnc1NCCN1CCOCC1 | > 10 mg/kg | > 10 mg/kg | 2 mg/kg | 30 mg/kg | –
Cc1cc(-c2cccc(Cl)c2)nnc1NCCN1CCOCC1 | > 10 mg/kg | > 10 mg/kg | > 2 mg/kg | 21 mg/kg | –
Cc1cc(-c2ccc3ccccc3c2)nnc1NCCN1CCOCC1 | – | > 10 mg/kg | > 2 mg/kg | 23 mg/kg | –
c1ccc(-c2cc(-c3ccccc3)c(NCCN3CCOCC3)nn2)cc1 | > 25 mg/kg | > 50 mg/kg | > 2 mg/kg | 150 mg/kg | –
COc1ccccc1-c1cc(C)c(NCCN2CCOCC2)nn1 | > 10 mg/kg | > 10 mg/kg | 0.5 mg/kg | 40 mg/kg | –
Cc1cc(-c2ccccc2F)nnc1NCCN1CCOCC1 | > 10 mg/kg | > 10 mg/kg | 0.5 mg/kg | 26 mg/kg | –
Cc1cc(C2CCCCC2)nnc1NCCN1CCOCC1 | – | – | > 10 mg/kg | 43 mg/kg | ED50 [7]: 4.5 mg/kg; ED50 [8]: 16 mg/kg
N#Cc1cc(-c2ccccc2)nnc1NCCN1CCOCC1 [BAZINAPRINE] | – | – | 0.1 mg/kg | – | ED50 [9]: 6.6 mg/kg; ED50 [10]: 5 mg/kg
CN1Cc2c(N)cccc2C(c2ccccc2)C1 (stereo not given) [NOMIFENSINE] | > 30 mg/kg | – | – | – | ED50 [11]: 0.17 mg/kg; minimal effective dose [12]: 5 mg/kg
